The results in this text go back to ChEMBL document CHEMBL1255303, “In vitro and in vivo antifungal activities of T-2307, a novel arylamidine” (2008).

The test system of test [1] is Cryptococcus neoformans. The test is described as follows: Antifungal activity against Cryptococcus neoformans ATCC 90112 infected ICR mouse after 9 days. In kind it is functional. The conditions noted are these: ATCC 90112, 216 h. An outline of the steps:
(§1)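 Male ICR mice, 4 weeks old and SPF, were made neutropenic with intraperitoneal cyclophosphamide. The schedule was 200 mg/kg on day −3 (day −4 for Cryptococcus) plus 100 mg/kg on day +1. Infection was by tail-vein injection of 0.2 ml suspension: C. albicans 3.0 × 10^4, C. neoformans 9.1 × 10^4, A. fumigatus conidia 8.4 × 10^4 CFU/mouse. Drugs were given subcutaneously once daily for 7 days from 2 h post-infection; controls received saline. Groups had 8–10 mice.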

In test [2] the test system is Candida albicans. Put plainly: Antifungal activity against Candida albicans TIMM 1623 infected ICR mouse assessed as delay in mortality of mouse at 0.01 mg/kg after 6 days. In kind it is functional, organism-based. Further details: dose 0.01 mg/kg. An outline of the steps: as §1
Test [3] relates to Candida albicans. The test is described as follows: Antifungal activity against Candida albicans TIMM 1623 infected ICR mouse after 6 days. In kind it is functional. The conditions noted are these: TIMM 1623, 144 h. In outline: as §1
The next test deals with Lichtheimia corymbifera. The test is described as follows: Antifungal activity against Absidia corymbifera NBRC 4009 after 24 hrs by broth microdilution method. In kind it is functional. The following applies: NBRC 4009, 24 h. In outline:
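CLSI M27-A2 (yeasts) / M38-A (moulds) broth microdilution in RPMI 1640 buffered to pH 7.0 with 0.165 M MOPS. Malassezia furfur got the same medium supplemented with glucose, bile salts, glycerol, glycerol monostearate and Tween 20. Final inoculum 0.65 × 10^3–2.5 × 10^3 CFU/ml for yeasts and 0.87 × 10^4–3.8 × 10^4 CFU/ml for filamentous fungi. Incubation at 35°C except M. racemosus and F. solani, which were held at 30°C.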
(Dilution methods test growth across graded concentrations, often in twofold steps.)

For test [4], the system named is Cryptococcus neoformans. Put plainly: Antifungal activity against Cryptococcus neoformans ATCC 90112 infected ICR mouse assessed as delay in mortality of mouse at 0.1 mg/kg after 9 days. In kind it is functional, organism-based. Further details: dose 0.1 mg/kg. An outline of the steps:
as §1

Test [5] concerns Candida albicans. Put plainly: Antifungal activity against Candida albicans TIMM 1623 infected ICR mouse assessed as delay in mortality of mouse at 0.1 mg/kg after 6 days. In kind it is functional, organism-based. Further details: dose 0.1 mg/kg. An outline of the steps: as §1
For test [6], the system named is Cryptococcus neoformans. The test is described as follows: Antifungal activity against Cryptococcus neoformans ATCC 90112 infected ICR mouse assessed as delay in mortality of mouse at 0.3 mg/kg after 9 days. In kind it is functional, organism-based. Further details: dose 0.3 mg/kg. An outline of the steps: as §1
Test [7] relates to Candida albicans. The test is described as follows: Antifungal activity against Candida albicans TIMM 1623 infected ICR mouse assessed as delay in mortality of mouse at 0.2 mg/kg after 6 days. On the set-up: dose 0.2 mg/kg. In kind it is functional, organism-based. In outline:
as §1

SMILES strings stand for the structures. ≈ marks a conversion by molar mass, not a printed value. Calls of active or inactive are those of the source. Starred links: 1 amine or outer side, 2 acyl side, 3 side chain; linkers in the order of their positions; H or OH if unused. Positions of bridges follow the written chain, without caps; N, C: chain ends. Non-standard residues stand in square brackets, D forms with d. Residues, ends and D or L forms follow the SMILES beside them. *: point of attachment. hTyr(3S-OH,4S-OH,3'-OSO3H) = N[C@H](C(=O)O)[C@H](O)[C@@H](O)c1ccc(O)c(OS(=O)(=O)O)c1; Orn(4R-OH,5R-OH) = O=C([C@H](C[C@@H](O)[C@@H](O)N[*:3])N[*:1])[*:2]; Pro(3S-OH,4S-Me) = C[C@H]1CN[C@H](C(=O)O)[C@H]1O; X1 = CCCCCOc1ccc(-c2cc(-c3ccc(C(=O)*)cc3)no2)cc1; Gln(3R-OH) = NC(=O)C[C@@H](O)[C@H](N)C(=O)O; Hyp = O=C(O)[C@@H]1C[C@@H](O)CN1

For `N=C(N)c1ccc(OCCCC2CCN(CCCOc3ccc(C(=N)N)cc3)CC2)cc1`, the median effective dose (ED50) in the test with Cryptococcus neoformans [1] was 0.117 mg/kg; in the test on Candida albicans [3], 0.00755 mg/kg. The result in the test with Candida albicans [2] and with Cryptococcus neoformans [4] was Active. The minimal fungicidal concentration (MFC) in the test on Lichtheimia corymbifera is > 64 µg/mL. In the test on Lichtheimia corymbifera, the MIC was 0.5 µg/mL (≈ 1.14 µM).
`C[C@@H]1[C@H](O)[C@@H](C)/C=C/C=C/C=C/C=C/C=C/C=C/C=C/[C@H](O[C@@H]2O[C@H](C)[C@@H](O)[C@H](N)[C@@H]2O)C[C@@H]2O[C@](O)(C[C@@H](O)C[C@@H](O)[C@H](O)CC[C@@H](O)C[C@@H](O)CC(=O)O[C@H]1C)C[C@H](O)[C@H]2C(=O)O` [AMPHOTERICIN B]: the 50% effective dose (ED50) in the test on Cryptococcus neoformans [1] turned out to be 0.199 mg/kg; in the test with Candida albicans [3], 0.0466 mg/kg. Moreover, the result with Candida albicans [5] and in the test on Cryptococcus neoformans [6] was Active. Moreover, in the test on Lichtheimia corymbifera, the MFC is > 64 µg/mL. In the test on Lichtheimia corymbifera, this molecule came in with an MIC of 2 µg/mL (≈ 2.16 µM).
On to `OC(Cn1cncn1)(Cn1cncn1)c1ccc(F)cc1F` [FLUCONAZOLE], for which, in the test with Lichtheimia corymbifera, the MFC is > 64 µg/mL and the minimum inhibitory concentration (MIC) is > 64 µg/mL.
Take `CCCCCOc1ccc(-c2cc(-c3ccc(C(=O)N[C@H]4C[C@@H](O)[C@@H](O)NC(=O)[C@@H]5[C@@H](O)[C@@H](C)CN5C(=O)[C@H]([C@H](O)CC(N)=O)NC(=O)[C@H]([C@H](O)[C@@H](O)c5ccc(O)c(OS(=O)(=O)O)c5)NC(=O)[C@@H]5C[C@@H](O)CN5C(=O)[C@H]([C@@H](C)O)NC4=O)cc3)no2)cc1` [MICAFUNGIN] (X1-[Orn(4R-OH,5R-OH)]T[Hyp][hTyr(3S-OH,4S-OH,3'-OSO3H)][Gln(3R-OH)][Pro(3S-OH,4S-Me)]; lactam 1-C): the outcome in the test with Candida albicans [7] was Active. The molecule further showed a 50% effective dose (ED50) in the test on Candida albicans [3] of 0.182 mg/kg. For the same molecule, in the test with Lichtheimia corymbifera, the MFC is > 64 µg/mL and inhibition of growth (MIC) required 32 µg/mL (≈ 25.2 µM).
Turning to `C[C@@H](c1ncncc1F)[C@](O)(Cn1cncn1)c1ccc(F)cc1F` [VORICONAZOLE], in the test on Lichtheimia corymbifera, the minimal fungicidal concentration (MFC) is > 64 µg/mL and 32 µg/mL (≈ 91.6 µM) was the least that counted as inhibitory (MIC).

One may read the ED50 as the dose at which the effect has come halfway, by size or by number of responders. Low values mean an effect at a small dose, high ones a need for a large dose. In general, MFC refers to the lowest tested concentration that kills the fungus rather than only halting it. Lower therefore signals greater fungicidal potency. What is called MIC is the smallest concentration in the dilution series that meets the test's criterion for growth inhibition. A higher MIC goes with a less susceptible organism.
